Source: ChEMBL document CHEMBL1147905, “Novel thyroid hormone receptor antagonists with an N-alkylated diphenylamine skeleton” (Bioorg Med Chem, 2007)
The source made the active and inactive calls. The calls are words filed in the database; no cut-off is given here.

Columns and labels:
Type in all cases: functional, cell-based
Details in all cases: COS-1
[1] = molecular target: T1, Thyroid hormone receptor alpha (Homo sapiens) (UniProt P10827); assay: Antagonist activity at human thyroid hormone receptor alpha-1 expressed in COS1 cells by transactivation assay after 40 hrs
T1 sequence (whole entry): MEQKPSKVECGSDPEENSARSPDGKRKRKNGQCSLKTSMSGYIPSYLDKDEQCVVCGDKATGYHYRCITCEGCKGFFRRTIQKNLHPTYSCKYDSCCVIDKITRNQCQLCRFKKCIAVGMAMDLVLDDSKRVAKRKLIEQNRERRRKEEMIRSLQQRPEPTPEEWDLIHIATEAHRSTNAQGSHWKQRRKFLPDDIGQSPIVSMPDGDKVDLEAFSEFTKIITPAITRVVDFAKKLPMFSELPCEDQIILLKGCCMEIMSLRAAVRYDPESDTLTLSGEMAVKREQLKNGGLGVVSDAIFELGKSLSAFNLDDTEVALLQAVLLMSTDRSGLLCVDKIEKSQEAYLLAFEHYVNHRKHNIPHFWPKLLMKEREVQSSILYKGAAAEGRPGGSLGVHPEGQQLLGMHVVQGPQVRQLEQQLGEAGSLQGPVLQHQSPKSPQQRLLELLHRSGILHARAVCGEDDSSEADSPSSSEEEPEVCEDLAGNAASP
Summary of the method: (§1)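 Same COS-1 transfection (pCMX-hTRα1 or pCDNA-hTRβ1 with (TREpal)₃-TKLUC and pCMVβ) and 40 h treatment in charcoal-dextran FBS medium, 0.5% EtOH final. Compounds were added alongside 3 × 10⁻⁹ M T₃. Luciferase was normalised to β-galactosidase and expressed as percent of the T₃-alone value (100%). Means ± SD, n = 3.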

[2] = molecular target: T2, Thyroid hormone receptor beta (Homo sapiens) (UniProt P10828); assay: Antagonist activity at human thyroid hormone receptor beta-1 expressed in COS1 cells by transactivation assay after 40 hrs; summary of the method: as §1
T2 sequence (whole entry): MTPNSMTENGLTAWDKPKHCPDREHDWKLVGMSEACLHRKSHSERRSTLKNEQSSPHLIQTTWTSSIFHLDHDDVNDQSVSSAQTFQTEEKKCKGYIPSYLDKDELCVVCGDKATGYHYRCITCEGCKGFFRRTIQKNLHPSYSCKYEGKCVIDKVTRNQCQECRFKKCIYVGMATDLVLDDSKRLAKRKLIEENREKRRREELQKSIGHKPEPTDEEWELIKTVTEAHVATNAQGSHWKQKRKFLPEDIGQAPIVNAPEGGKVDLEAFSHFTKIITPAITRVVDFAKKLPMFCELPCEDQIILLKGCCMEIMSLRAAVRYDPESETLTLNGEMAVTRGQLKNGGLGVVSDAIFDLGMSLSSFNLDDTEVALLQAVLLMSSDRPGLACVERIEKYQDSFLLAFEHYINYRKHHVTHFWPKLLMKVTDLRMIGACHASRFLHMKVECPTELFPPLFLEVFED

[3] = molecular target: T2, Thyroid hormone receptor beta (Homo sapiens); assay: Agonist activity at human thyroid hormone receptor beta-1 expressed in COS1 cells by transactivation assay after 40 hrs
Summary of the method: (§2)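 COS-1 cells were seeded at 8 × 10⁴ per well in 5% FBS/DMEM and grown overnight at 37 °C, 5% CO₂. In serum-free DMEM with Lipofectamine 2000 they were transfected with pCMX-hTRα1 (α1) or pCDNA-hTRβ1 (β1) (100 ng), (TREpal)₃-TKLUC reporter (200 ng) and pCMVβ reference. After 4–5 h, charcoal-dextran FBS medium and compounds (final 0.5% EtOH) were added for 40 h. Read-out was luciferase normalised to β-galactosidase.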

[4] = molecular target: T1, Thyroid hormone receptor alpha (Homo sapiens); assay: Agonist activity at human thyroid hormone receptor alpha-1 expressed in COS1 cells by transactivation assay after 40 hrs; summary of the method: as §2

Row | Activity [1] | Activity [2] | Activity [3] | Activity [4] | Structure (SMILES)
1 | Active | Active | inactive | inactive | Cc1cc(CC2SC(=O)NC2=O)cc(C)c1N(CC1CC1)c1ccc(O)c(C(C)C)c1 (stereo not drawn)
2 | Active | Active | inactive | inactive | Cc1cc(CC2SC(=O)NC2=O)cc(C)c1N(CC1CCCCC1)c1ccc(O)c(C(C)C)c1 (stereo not drawn)
3 | Active | Active | inactive | inactive | Cc1cc(CC2SC(=O)NC2=O)cc(C)c1N(Cc1ccccc1)c1ccc(O)c(C(C)C)c1 (stereo not drawn)
4 | Active | Active | inactive | inactive | Cc1cc(CC2SC(=O)NC2=O)cc(C)c1N(CC(C)C)c1ccc(O)c(C(C)C)c1 (stereo not drawn)
5 | inactive | inactive | Active | Active | Cc1cc(CC2SC(=O)NC2=O)cc(C)c1N(C)c1ccc(O)c(C(C)C)c1 (stereo not drawn)
6 | Active | Active | inactive | inactive | CC(C)=CCN(c1ccc(O)c(C(C)C)c1)c1c(C)cc(CC2SC(=O)NC2=O)cc1C (stereo not drawn)
7 | Active | Active | inactive | inactive | CCCCCCN(c1ccc(O)c(C(C)C)c1)c1c(C)cc(CC2SC(=O)NC2=O)cc1C (stereo not drawn)
